Assay results published in ChEMBL document CHEMBL3861959, “Synthesis and antiproliferative evaluation of novel 2-(4H-1,2,4-triazole-3-ylthio)acetamide derivatives as inducers of apoptosis in cancer cells” (Eur J Med Chem, 2016).
Values after ≈ are worked out from the molar mass of the structure shown.

Experiments:
[1] = Cytotoxicity against human OVCAR8 cells assessed as cell growth at 10^-5 M after 48 hrs by SRB assay relative to control; format: functional; conditions: OVCAR-8, 48 h, read-out: Activity
How it was run: (§1)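 NCI single-dose primary screen run under the US NCI protocol. Compounds tested at 10 µM across the 60-cell-line panel, with growth percent reported for each line.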

[2] = Cytotoxicity against human MDA-MB-231 cells assessed as cell growth at 10^-5 M after 48 hrs by SRB assay relative to control; format: functional; conditions: MDA-MB-231, 48 h, read-out: Activity; how it was run: as §1
[3] = Cytotoxicity against mouse NIH/3T3 cells assessed as decrease in cell survival after 48 hrs by MTT assay; format: toxicity, NIH3T3
[4] = Cytotoxicity against human SK-MEL-5 cells assessed as cell growth at 10^-5 M after 48 hrs by SRB assay relative to control; format: functional; conditions: SK-MEL-5, 48 h, read-out: Activity
How it was run: (§2)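 Single-dose NCI 60-cell-line screen run under the US NCI protocol. Compounds tested at 10 µM. Read-out is growth percent for each cell line.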

[5] = Cytotoxicity against human SK-MEL-28 cells assessed as cell growth at 10^-5 M after 48 hrs by SRB assay relative to control; format: functional; conditions: SK-MEL-28, 48 h, read-out: Activity; how it was run: as §2
[6] = Cytotoxicity against human SF268 cells assessed as cell growth at 10^-5 M after 48 hrs by SRB assay relative to control; format: functional; conditions: SF-268, 48 h, read-out: Activity; how it was run: as §1
[7] = Cytotoxicity against human NCI-ADR-RES cells assessed as cell growth at 10^-5 M after 48 hrs by SRB assay relative to control; format: functional; conditions: read-out: Activity; how it was run: as §1
[8] = Cytotoxicity against human HOP92 cells assessed as cell growth at 10^-5 M after 48 hrs by SRB assay relative to control; format: functional; conditions: HOP-92, 48 h, read-out: Activity; how it was run: as §1
[9] = Cytotoxicity against human HOP62 cells assessed as cell growth at 10^-5 M after 48 hrs by SRB assay relative to control; format: functional; conditions: HOP-62, 48 h, read-out: Activity; how it was run: as §1
[10] = Cytotoxicity against human COLO205 cells assessed as cell growth at 10^-5 M after 48 hrs by SRB assay relative to control; format: functional; conditions: COLO 205, 48 h, read-out: Activity; how it was run: as §1
[11] = Cytotoxicity against human CCRF-CEM cells assessed as cell growth at 10^-5 M after 48 hrs by SRB assay relative to control; format: functional; conditions: read-out: Activity; how it was run: as §1
[12] = Cytotoxicity against human UO31 cells assessed as cell growth at 10^-5 M after 48 hrs by SRB assay relative to control; format: functional; conditions: UO-31, 48 h, read-out: Activity; how it was run: as §2
[13] = Cytotoxicity against human SW620 cells assessed as cell growth at 10^-5 M after 48 hrs by SRB assay relative to control; format: functional; conditions: SW-620, 48 h, read-out: Activity; how it was run: as §2
[14] = Cytotoxicity against human NCI-H226 cells assessed as cell growth at 10^-5 M after 48 hrs by SRB assay relative to control; format: functional; conditions: NCI-H226, 48 h, read-out: Activity; how it was run: as §1
[15] = Cytotoxicity against human OVCAR5 cells assessed as cell growth at 10^-5 M after 48 hrs by SRB assay relative to control; format: functional; conditions: OVCAR-5, 48 h, read-out: Activity; how it was run: as §1
[16] = Cytotoxicity against human MALME-3M cells assessed as cell growth at 10^-5 M after 48 hrs by SRB assay relative to control; format: functional; conditions: read-out: Activity; how it was run: as §1
[17] = Cytotoxicity against human SNB75 cells assessed as cell growth at 10^-5 M after 48 hrs by SRB assay relative to control; format: functional; conditions: SNB-75, 48 h, read-out: Activity; how it was run: as §2
[18] = Cytotoxicity against human TK10 cells assessed as cell growth at 10^-5 M after 48 hrs by SRB assay relative to control; format: functional; conditions: TK-10, 48 h, read-out: Activity; how it was run: as §2
[19] = Cytotoxicity against human NCI-H522 cells assessed as cell growth at 10^-5 M after 48 hrs by SRB assay relative to control; format: functional; conditions: NCI-H522, 48 h, read-out: Activity; how it was run: as §1
[20] = Cytotoxicity against human RPMI8226 cells assessed as cell growth at 10^-5 M after 48 hrs by SRB assay relative to control; format: functional; conditions: RPMI-8226, 48 h, read-out: Activity; how it was run: as §1
[21] = Cytotoxicity against human KM12 cells assessed as cell growth at 10^-5 M after 48 hrs by SRB assay relative to control; format: functional; conditions: KM12, 48 h, read-out: Activity; how it was run: as §1
[22] = Cytotoxicity against human EKVX cells assessed as cell growth at 10^-5 M after 48 hrs by SRB assay relative to control; format: functional; conditions: read-out: Activity; how it was run: as §1
[23] = Cytotoxicity against human UACC257 cells assessed as cell growth at 10^-5 M after 48 hrs by SRB assay relative to control; format: functional; conditions: UACC-257, 48 h, read-out: Activity; how it was run: as §2
[24] = Cytotoxicity against human UACC62 cells assessed as cell growth at 10^-5 M after 48 hrs by SRB assay relative to control; format: functional; conditions: UACC-62, 48 h, read-out: Activity; how it was run: as §2
[25] = Cytotoxicity against human OVCAR4 cells assessed as cell growth at 10^-5 M after 48 hrs by SRB assay relative to control; format: functional; conditions: OVCAR-4, 48 h, read-out: Activity; how it was run: as §1
[26] = Cytotoxicity against human MOLT4 cells assessed as cell growth at 10^-5 M after 48 hrs by SRB assay relative to control; format: functional; conditions: MOLT-4, 48 h, read-out: Activity; how it was run: as §1
[27] = Cytotoxicity against human SKOV3 cells assessed as cell growth at 10^-5 M after 48 hrs by SRB assay relative to control; format: functional; conditions: SK-OV-3, 48 h, read-out: Activity; how it was run: as §2
[28] = test system: Human immunodeficiency virus 1; assay: Antiviral activity against HIV1 3B infected in human MT4 cells assessed as protection against virus-induced cytopathic effect after 5 days MTT assay; format: functional, cell-based; conditions: Human immunodeficiency virus 1, 3B, MT4, 120 h
How it was run: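 HIV-1 strain IIIB and HIV-2 strain ROD in MT-4 cells, MTT-based. Test compounds in serial five-fold dilutions, in triplicate wells run alongside mock-infected cells, with untreated infected and mock controls. MT-4 cells resuspended at 6 × 10^5 cells/mL. Absorbance read at 540 and 690 nm, median OD of three wells. EC50 is the 50% effective concentration.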

[29] = Cytotoxicity against human NCI-H322M cells assessed as cell growth at 10^-5 M after 48 hrs by SRB assay relative to control; format: functional; conditions: read-out: Activity; how it was run: as §1
[30] = Cytotoxicity against human MT4 cells assessed as decrease in cell viability after 5 days by MTT assay; format: toxicity, cell-based
How it was run: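 MT-4 cells in mock-infected wells of the anti-HIV MTT setup. Compounds in serial five-fold dilutions in triplicate, cells at 6 × 10^5 cells/mL. Absorbance at 540 and 690 nm, median OD of three wells. CC50 is the concentration that lowers OD540 of the mock-infected control by 50%.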

[31] = Cytotoxicity against human MCF7 cells assessed as cell growth at 10^-5 M after 48 hrs by SRB assay relative to control; format: functional; conditions: MCF7, 48 h, read-out: Activity; how it was run: as §1

SMILES	growth at 10 µM [1] [%]	growth at 10 µM [2] [%]	IC50 at 48 h [3] [µg/mL]	growth at 10 µM [4] [%]	growth at 10 µM [5] [%]	growth at 10 µM [6] [%]	growth at 10 µM [7] [%]	growth at 10 µM [8] [%]	growth at 10 µM [9] [%]	growth at 10 µM [10] [%]	growth at 10 µM [11] [%]	growth at 10 µM [12] [%]	growth at 10 µM [13] [%]	growth at 10 µM [14] [%]	growth at 10 µM [15] [%]	growth at 10 µM [16] [%]	growth at 10 µM [17] [%]	growth at 10 µM [18] [%]	growth at 10 µM [19] [%]	growth at 10 µM [20] [%]	other results
CC(=O)Nc1ccc(OCc2nnc(SCC(=O)Nc3ccc(Br)cc3)n2Cc2ccccc2)cc1	84.8	75	> 100	69.8	102	70.9	68.2	70.9	90.3	105	56.3	52.8	59	80.3	92	93.8	103	87.1	71.2	72.2	growth at 10 µM [21]: 56.4%; growth at 10 µM [22]: 70%; growth at 10 µM [23]: 98.4%; growth at 10 µM [24]: 32.5%; growth at 10 µM [25]: 101%; growth at 10 µM [26]: 64.7%; growth at 10 µM [27]: 110%; EC50 [28]: > 3.99 µg/mL; growth at 10 µM [29]: 81.2%; CC50 at 120 h [30]: ≥ 3.99 µg/mL; growth at 10 µM [31]: 70.2%
Cc1ccc(C(C)C)c(OCc2nnc(SCC(=O)Nc3ccc(S(N)(=O)=O)cc3)n2Cc2ccccc2)c1	41.1	69.1	> 100	50.3	89.3	74	77.1	75.2	79.1	90.2	35.6	42.7	91.7	66.6	99.4	84.3	93.8	94	75.3	40.8	growth at 10 µM [21]: 54.3%; growth at 10 µM [22]: 55.5%; growth at 10 µM [23]: 89%; growth at 10 µM [24]: 51.2%; growth at 10 µM [25]: 88.8%; growth at 10 µM [26]: 45.2%; growth at 10 µM [27]: 109%; EC50 [28]: > 13 µg/mL; growth at 10 µM [29]: 89.3%; CC50 at 120 h [30]: 13 µg/mL (≈ 23 µM); growth at 10 µM [31]: 50%
Cc1ccc(C(C)C)c(OCc2nnc(SCC(=O)Nc3ccc(Cl)cc3)n2Cc2ccccc2)c1	67.3	75.7	> 100	90.5	113	88.6	69.1	78	81.2	78.2	72.7	53.6	65.9	88	93.2	75.6	93.6	71.9	90.4	83.8	growth at 10 µM [21]: 76.9%; growth at 10 µM [22]: 69.6%; growth at 10 µM [23]: 105%; growth at 10 µM [24]: 94%; growth at 10 µM [25]: 33.4%; growth at 10 µM [26]: 73.7%; growth at 10 µM [27]: 109%; EC50 [28]: > 65.9 µg/mL; growth at 10 µM [29]: 72.5%; CC50 at 120 h [30]: 65.9 µg/mL (≈ 126 µM); growth at 10 µM [31]: 75.7%
